# PubChem BioAssay AID617 (SRMLSC, 2007)
# Tested on: E. coli BW25113 ΔtolC growth inhibition, OD615
# Experiment: E. coli ΔtolC antibacterial growth inhibition – strain BW25113 ΔtolC::kan, dose response (AID 617)
# Summary of the method: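 Material: E. coli BW25113 ΔtolC::kan bacteria; input: inoculum from 1:1000-diluted 1.5 h subculture; medium: kanamycin-containing LB broth, 50 µg/mL; dosing: compounds in serially diluted dose-response series; incubation: 20 h exposure at 37 °C; measured by: absorbance at 615 nm; control set: chloramphenicol control, 30 µM final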
row,SMILES,IC50 [µM]
1,Cc1c(C(=O)N2CCCCC2)oc2ccc(S(=O)(=O)N3CC(C)CC(C)C3)cc12 (stereo not drawn),9.13
2,O=C(CS(=O)(=O)c1ccccc1)Nc1nc(-c2ccccc2)cs1,8.07
3,CC1CCCCN1C(=O)CSc1nc(C2CC2)nc2c1cnn2-c1ccccc1 (stereo not drawn),12.3
4,O=C1c2ccccc2C(=O)N1CCC(c1ccc(F)cc1)c1ccco1 (stereo not drawn),13.4
5,Cc1ccc(Cl)cc1N1CCN(C(=O)COc2ccc(S(=O)(=O)NC(C)C)cc2)CC1,10.6
6,CCCCCn1c(SCCC(C)C)nc2c1c(=O)[nH]c(=O)n2C,38
7,COC(=O)c1ccc(CSc2nc3ccccc3o2)cc1,20.2
8,CCNc1nc(NC(C)C)nc(N(C#N)CCOc2ccc(Cl)cc2Cl)n1,6.64
9,O=C(Nc1ccc2oc(Cc3ccc(Cl)cc3)nc2c1)c1cccnc1,53.9
10,Cc1ccc(Cl)cc1N1CCN(C(=O)CCS(=O)(=O)c2cccc3nonc23)CC1,44
11,CC1CC(C)CN(C(=O)CSc2nnc(-c3ccc(Cl)s3)o2)C1 (stereo not drawn),17.4
12,CCOC(=O)c1c(-c2cccs2)csc1NC(=O)CN1CC(C)OC(C)C1 (stereo not drawn),24.8
13,COc1ccc(S(=O)(=O)n2cnc3cc(C)c(C)cc32)cc1C,13.6
14,COc1ccccc1-c1nnc(NC(=O)c2ccc(S(=O)(=O)N(C)C)cc2)o1,3.77
15,Cc1cccc(-c2cc3nc4c(c(N5CCOCC5)n3n2)CCCC4)c1,16
16,CC(C)(C)n1c(O)c(C=Nc2ccc3c(c2)CCC3)c(=O)[nH]c1=O,12.8
17,O=C(Nc1cnn(Cc2ccc(Cl)cc2Cl)c1)c1noc2c1CCCC2,8.39
18,COc1cccc(-c2cc(C(F)(F)F)nc(N3CCOCC3)n2)c1,16.5
19,N#Cc1c(NC(=O)c2ccc(Br)o2)n(-c2ccccc2)c2nc3ccccc3nc12,15.3
20,CCC1CCCCN1S(=O)(=O)c1ccc2c(c1)CCN2C(=O)C1CCC1 (stereo not drawn),14.7
21,Cc1cccc(S(=O)(=O)Nc2nc3ccccc3nc2NCc2ccco2)c1,6.92
22,Cc1ccc2ccc(S(=O)(=O)n3nc(C)cc3C)cc2c1,14.5
23,O=C(NCc1ccco1)c1ccc(S(=O)(=O)N2CCCc3ccccc32)cc1,30.2

row,SMILES,IC50 [µM]
1,c1ccc(-n2nnnc2Oc2cccc3cccnc23)cc1,7.65
2,Cc1csc(SCC(=O)Nc2nc(-c3ccccc3)cs2)n1,14.1
3,Cc1cccc(NC(=O)CSc2nnc(-c3cc(C)n(-c4ccccc4)c3C)o2)c1C,14
4,CC1CCCCN1S(=O)(=O)c1ccc(C(=O)Nc2nnc(-c3cccs3)o2)cc1 (stereo not drawn),0.24
5,C=CCNc1ncnc2c1[nH]c1ccc(C)cc12,2.38
6,N#C/C(=C\C1CC=CCC1)c1nc2ccccc2[nH]1 (stereo not drawn),36.9
7,O=C(CSc1nnc(Cc2ccccc2)n1Cc1ccco1)NC12CC3CC(CC(C3)C1)C2,61.8
8,Cc1ccc2oc(C(=O)NCc3ccc4c(c3)OCO4)c(C)c2c1,11.1
9,CCc1c(O)nc(SCC(=O)Nc2ccc(C)cc2)n(C2CCCCC2)c1=O,7.36
10,CCOc1ccc(NS(=O)(=O)c2ccc3[nH]cc(C(=O)NC(C)CC)c(=O)c3c2)cc1 (stereo not drawn),11.1
11,O=C(Nc1nnc(-c2ccc(Cl)cc2)o1)c1ccccc1Br,0.4
12,Cc1onc(-c2ccccc2)c1C(=O)Nc1sc2c(c1C#N)CCC2,10.1
13,COc1cc(/C=C(/C#N)c2ccc(F)cc2)ccc1OCc1ccc(C(=O)O)o1,4.94
14,Brc1ccc(CSc2nnc(-c3ccccn3)n2Cc2ccco2)cc1,9.85
15,COc1ccccc1-c1cc(C(=O)NCc2ccccc2)no1,17.1
16,CCCn1nnnc1NC(=O)CSc1ccc(Cl)cc1,4.21
17,CCOC(=O)c1cc2sccc2n1CC(=O)N1CCCc2ccccc21,15.1
18,Cc1cc(N2CCCCCC2)nc(-c2ccccc2O)n1,13.6
19,Cc1cc2n(n1)C(c1ccc3c(c1)OCO3)Nc1c(C)cccc1-2 (stereo not drawn),29.6
20,O=C(COc1ccc2ccccc2c1Br)N1CCN(c2ccccn2)CC1,10.5
21,Cc1cc2c(cc(C(=O)OCC(=O)NCc3cccs3)n2C(C)C)o1,25
22,Cc1ccc(O)c(C(=O)CC(=O)c2cccc(F)c2)c1,11.6
23,CCOc1ccccc1NC(=O)c1cc(CC(C)C)oc1C,21.8

row,SMILES,IC50 [µM]
1,COc1cccc(-c2nnc(NC(=O)c3ccc(S(=O)(=O)N4CCOCC4)cc3)o2)c1,0.99
2,CN(c1ccccc1)C(c1ccc(F)cc1)c1nnnn1C1CCCC1 (stereo not drawn),11.1
3,Cc1nc(N2CCN(c3ccccc3)CC2)nc2c1C(=O)CCC2,26.6
4,O=C(COc1ccccc1)Nc1ccccc1N1CCCCC1,25.6
5,COc1cccc(-c2cc(C(=O)N3CC4(C)CC3CC(C)(C)C4)no2)c1 (stereo not drawn),11
6,COc1ccc(NS(=O)(=O)c2ccc3oc(Nc4ccc5c(c4)OCCO5)nc3c2)cc1,7.68
7,N#Cc1c(NC(=O)c2ccc(Cn3cc(Br)cn3)o2)sc2c1CCCCCC2,11.5
8,COc1ccc(CN(C(=O)CN2C(=O)COc3ccccc32)C2CCCC2)c(OC)c1,19.1
9,CCCc1nc(SC2CCCC2)c2c(=O)n(C)c(=O)n(C)c2n1,13.6
10,COc1ccccc1-c1cc(C(=O)N2CCN(c3ccccc3OC)CC2)no1,17.9
11,Cn1c(C(=O)N2CCc3ccccc3C2)cc2oc3ccccc3c21,7.81
12,CCCOc1ccc(C2C(C(=O)c3ccc(C)o3)=C(O)C(=O)N2Cc2cccnc2)cc1 (stereo not drawn),36.1
13,NC1=NC(c2cn(-c3ccccc3)nc2-c2cccs2)n2c(nc3ccccc32)N1 (stereo not drawn),16.4
14,CCc1cc2c(N3CCN(c4ccccc4)CC3)ncnc2s1,13.6
15,CC1=C(C(=O)OC(C)C)C(c2c[nH]c3ccccc23)n2ncnc2N1 (stereo not drawn),6.11
16,C=CCn1cc(C(=O)NCc2ccco2)c(=O)c2cc(S(=O)(=O)N3CCCCCC3)ccc21,16.1
17,O=C(O)C1CC=CCC1C(=O)Nc1ccc(S(=O)(=O)N2CCCc3ccccc32)cc1 (stereo not drawn),8.93
18,CCCCc1ccc(Nc2nc(CCC)cc(=O)[nH]2)cc1,14.9
19,O=c1ccsn1Cc1ccccc1,3.15
20,Cc1cc(C)cc(Nc2cc(=O)n(C3CCCCC3)c(=O)[nH]2)c1,2.8
21,CCCc1ccc(Oc2cn[nH]c2-c2ccc(O)c(C)c2O)cc1,1.84
22,COc1ccc(OCC(O)CNc2ccc(Br)cc2)cc1 (stereo not drawn),12.7
23,CCCCn1nc(NC(=O)c2cccs2)c2cc3ccccc3nc21,8.28

row,SMILES,IC50 [µM]
1,COc1ccc(C(C(O)C(=O)c2c[nH]c3ccccc23)N2CCN(c3ccc(OC)cc3)CC2)cc1 (stereo not drawn),11.3
2,Cc1ccc(-c2csc3ncn(-n4c(C)ccc4C)c(=O)c23)o1,14.9
3,Clc1ccc2[nH]c3c(c2c1)CCc1cn[nH]c1-3,6.49
4,O=S(=O)(Nc1nnc(-c2ccccc2)s1)c1ccc(Cl)cc1,3.74
5,CC(C)(C)c1csc(NC(=O)c2ccc(Cl)s2)n1,29.6
6,Cc1ccc(C)c(N2CCN(C(=O)c3ccc(NS(=O)(=O)c4c(C)noc4C)cc3)CC2)c1,13.6
7,O=C(Cn1c(C(=O)NCc2ccco2)cc2sccc21)c1ccccc1,24.6
8,Cc1ccc(-c2noc(CCC(=O)N3CCCc4ccccc43)n2)cc1,12.8
9,Cc1cc(C(=O)OCc2nc3ccccc3s2)c(C)o1,32.6
10,O=C(CCc1nc(-c2ccccc2F)no1)Nc1ccc(Oc2ccccc2)cc1,9.55
11,COc1ccccc1Cc1nc(-c2ccc(Br)o2)no1,19.7
12,Cc1cc(Cl)cc(C)c1OCCCCn1ccnc1,15
13,Nc1nc(CN2CCN(c3cccc(Cl)c3)CC2)nc(N2CCCc3ccccc32)n1,4.27
14,CCc1ccc2[nH]c(=O)c(C(c3nnnn3CCOC)N3CCN(c4ccc(F)cc4)CC3)cc2c1 (stereo not drawn),35.7
15,Clc1ccccc1OCc1nnc(-c2ccccc2Br)o1,12.4
16,CCn1cc(C(=O)NC2CCCCC2C)c(=O)c2ccc(C)nc21 (stereo not drawn),5.31
17,CCOC(=O)Cc1nnc2c(Nc3ccc(Cl)cc3)nc3nonc3n12,3.75
18,Cc1nnc(NC(=O)c2ccc(S(=O)(=O)N(C)Cc3ccccc3)cc2)o1,3.87
19,CN(C)c1ccc(-c2nn3c(-c4ccncc4)nnc3s2)cc1,13.6
20,COc1ccc2nc(NC(=O)CSc3nnnn3C3CCCCC3)sc2c1,63.6
21,c1ccc(-c2oc3ncnc(NCCN4CCOCC4)c3c2-c2ccccc2)cc1,11.8
22,CN(C1CCCCC1)S(=O)(=O)c1ccc(NC(=O)c2ccc(Br)o2)cc1,10.6
23,CCS(=O)(=O)n1nc(-c2ccccc2)nc1SCc1ccccc1,15.7

row,SMILES,IC50 [µM]
1,CCC(Oc1ccccc1)C(=O)Nc1nnc(C(F)(F)F)s1 (stereo not drawn),9.18
2,Cc1ccc(-c2nnc(SCC(=O)N3CC(C)CC(C)C3)o2)cc1C (stereo not drawn),12.9
3,Cc1cc(C)cc(-n2ccnc2SCC(=O)Nc2ccc3c(c2)OCCO3)c1,28.1
4,Cn1c(=O)c2c(nc(N3CCCCCC3)n2Cc2cccc3ccccc23)n(C)c1=O,7.33
5,CCCOC(=O)c1ccc(Oc2cn[nH]c2-c2ccc(OCC)cc2O)cc1,13.6
6,N/C(=N/O)c1nc(N2CCCC2)nc(N(c2ccccc2)c2ccccc2)n1,10.9
7,C/C(O)=c1/ccc2cccc3nc(C)nc1c23,26
8,Cc1ccc(C)c(S(=O)(=O)C(C#N)c2nc3ccccc3nc2N2CCOCC2)c1 (stereo not drawn),11.6
9,CCCCN(C)S(=O)(=O)c1ccc(C(=O)Nc2nnc(CSC)o2)cc1,0.86
10,Clc1ccc(Nc2nc(-c3cccs3)cs2)nc1,80.2
11,CCCCCCc1ccc(-c2ncc(N)cn2)cc1,16.6
12,COc1ccc2[nH]c3c(=O)n(CCCCC(=O)NCCN4CCCC4)c(=S)[nH]c3c2c1,17.4
13,O=c1c2ccccc2n(Cc2ccc(F)cc2)c(=O)n1C1CCCC1,9.26
14,CCC(C(=O)N1CCN(c2cccc(Cl)c2)CC1)c1ccccc1 (stereo not drawn),14.2
15,COc1cccc(NC(=O)N2CCN(c3cccc(C)c3C)CC2)c1,13.4
16,Cc1nc2nc(-c3ccco3)[nH]n2c(=O)c1Cc1ccccc1,5.98
17,O=C(CN1CCN(c2nc(-c3ccc(F)cc3)cs2)CC1)NCc1ccc2c(c1)OCO2,11.1
18,CCOC(=O)c1cc(C)n(S(=O)(=O)c2ccc(C)cc2)c1C,12.4
19,COC(=O)c1sc(N2C(=O)C(O)=C(C(=O)c3ccc(C)o3)C2c2ccc(F)cc2)nc1C (stereo not drawn),15.6
20,O=C(c1ccc(Cl)c(Cl)c1)N(Cc1ccco1)c1ccc(O)cc1,3.7
21,O=C(C1CC1)N1CCc2cc(S(=O)(=O)NCCC3=CCCCC3)ccc21,17.7
